We go through 23 compounds from ChEMBL document CHEMBL4480421 (Bioorg Med Chem, 2019).

Series [1] has as its system Vero. Description: Cytotoxicity against African green monkey Vero cells after 72 hrs by MTS-PMS assay. The series is classed as cell-based. The following applies: Chlorocebus sabaeus. (In general: Tetrazolium dyes change colour on reduction, which living cells bring about.)
Series [2] can be described thus: Protein binding in human plasma. The class given is ADME, cell-free. The conditions noted are these: read-out: PPB.
Series [3] can be described thus: Ratio of AUC in mouse to MIC90 of replicating Mycobacterium tuberculosis H37Rv after 4 days by Alamar blue assay. In a few lines: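 Mouse plasma exposure (AUC_inf, µg*h/mL) divided by the MIC90 against replicating H37Rv from the aerobic MABA assay.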
On the technique in general: Resazurin is reduced to fluorescent resorufin, in cell work by metabolically active cells.

In series [4] the target is Cytochrome P450 3A4 (Homo sapiens, UniProt P08684). Description: Inhibition of CYP3A4 (unknown origin). The class given is ADME.
Series [5] concerns Mycobacterium tuberculosis. The series is described as follows: Antitubercular activity against replicating Mycobacterium tuberculosis H37Rv after 4 days by Alamar blue assay. The class given is functional. The conditions noted are these: 96 h. In short, it runs like this:
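MIC90 against M. tuberculosis H37Rv under aerobic, replicating conditions (MABA). Tested at the Institute for Tuberculosis Research, University of Illinois at Chicago.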

Series [6] deals with Mycobacterium tuberculosis. Description: Antitubercular activity against non-replicating Mycobacterium tuberculosis H37Rv after 10 days by LORA. The series is classed as functional. The conditions noted are these: 240 h. In a few lines: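 MIC90 against M. tuberculosis H37Rv under non-replicating conditions (LORA). Tested at the Institute for Tuberculosis Research, University of Illinois at Chicago.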

≈ marks a conversion by molar mass, not a printed value.

Sequence of Cytochrome P450 3A4 (P08684 whole entry): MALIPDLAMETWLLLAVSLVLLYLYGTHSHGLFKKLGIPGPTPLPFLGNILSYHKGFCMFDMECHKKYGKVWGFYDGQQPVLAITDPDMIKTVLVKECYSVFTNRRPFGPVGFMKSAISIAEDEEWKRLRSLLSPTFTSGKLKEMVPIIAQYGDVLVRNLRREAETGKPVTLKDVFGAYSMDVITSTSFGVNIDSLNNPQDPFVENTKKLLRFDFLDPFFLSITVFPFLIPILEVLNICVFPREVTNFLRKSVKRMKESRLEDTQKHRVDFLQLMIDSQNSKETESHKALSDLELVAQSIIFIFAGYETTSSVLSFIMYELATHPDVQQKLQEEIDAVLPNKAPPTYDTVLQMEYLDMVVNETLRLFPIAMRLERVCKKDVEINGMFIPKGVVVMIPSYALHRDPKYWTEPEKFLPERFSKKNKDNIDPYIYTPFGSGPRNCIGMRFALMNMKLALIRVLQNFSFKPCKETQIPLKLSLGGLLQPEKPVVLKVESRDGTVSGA

What is called IC50 is the concentration that gives 50% inhibition. Consider `CCOc1cc(C(O)(CCN(C)C)C(c2cc3cc(Br)ccc3nc2OC)c2ccnc(OC)c2OC)cc(OC(C)C)n1` (racemic), for which the IC50 in series [1] was more than 10 µg/mL. In addition, the fraction unbound in series [2] was less than 0.001.
In series [1], `CCc1cc(C(O)(CCN(C)C)C(c2cc3cc(Br)ccc3nc2OC)c2cccc(OC)c2F)cc(CC)n1` (racemic) had an IC50 of more than 10 µg/mL. The fraction unbound in series [2] was less than 0.001.
Consider `COc1cc(C(O)(CCN(C)C)C(c2cc3cc(Br)ccc3nc2OC)c2cccc(OC)c2F)c(OC)cn1` (racemic), for which, in series [1], the IC50 is more than 10 µg/mL. The fraction unbound in series [2] was less than 0.001.
In series [1], `CCc1cc(C(O)(CCN(C)C)C(c2cc3cc(C#N)ccc3nc2OC)c2cccc(OC)c2F)cc(CC)n1` (racemic) registered an IC50 of more than 10 µg/mL. Further, the fraction unbound in series [2] was less than 0.001.
Regarding `COc1nc2ccc(Br)cc2cc1C(c1cccc2c1OCO2)C(O)(CCN(C)C)c1cccnc1OC` (racemic), the IC50 in series [1] was more than 10 µg/mL; in series [4], more than 10 µM. Also, the Ratio in series [3] was determined as 5.73. Also, the fraction unbound in series [2] is less than 0.001.
The compound `COc1cccc(C(c2cc3cc(C#N)ccc3nc2OC)C(O)(CCN(C)C)c2cc(C)nc(C)c2)c1OC` (racemic) showed an IC50 in series [1] of more than 10 µg/mL. Moreover, the Ratio in series [3] turned out to be 6.17. In series [2], the fraction unbound is less than 0.001.
In series [1], `COc1nc2ccc(Br)cc2cc1[C@@H](c1ccccc1)[C@@](O)(CCN(C)C)c1cccc2ccccc12` [BEDAQUILINE] showed an IC50 of more than 10 µg/mL. In addition, the fraction unbound in series [2] was less than 0.001.
For the compound `COc1nc2ccc(Br)cc2cc1C(c1cccc2c1OCO2)C(O)(CCN(C)C)c1cccnc1C` (racemic), the IC50 was more than 10 µg/mL in series [1] and more than 10 µM in series [4]. The fraction unbound in series [2] is less than 0.001.
Turning to `COc1cccc(C(c2cc3cc(Br)ccc3nc2OC)C(O)(CCN(C)C)c2cc(C)cnc2C)c1OC` (racemic), the IC50 in series [1] was more than 10 µg/mL. In addition, the Ratio in series [3] came out at 19.9. In series [2], the fraction unbound was less than 0.001.
`COc1nc2ccc(C#N)cc2cc1C(c1cccc(C)c1)C(O)(CCN(C)C)c1cccnc1OC` (racemic): the IC50 in series [1] was more than 10 µg/mL; in series [4], more than 10 µM. For the same compound, in series [3], the Ratio is 2.25. Besides, the fraction unbound in series [2] is less than 0.001.
For `COc1nc2ccc(Br)cc2cc1C(c1cccc(C)c1)C(O)(CCN(C)C)c1cccnc1C` (racemic), the IC50 in series [1] is more than 10 µg/mL; in series [4], more than 10 µM. Further, the fraction unbound in series [2] was less than 0.001.
`COc1cccc(C(c2cc3cc(Br)ccc3nc2OC)C(O)(CCN(C)C)c2cnc(C)cc2C)c1OC` (racemic): the Ratio in series [3] came out at 104. Moreover, in series [2], the fraction unbound was less than 0.001.
In series [1], `COc1cnc(OC)c(C(O)(CCN(C)C)C(c2cc3cc(Br)ccc3nc2OC)c2cccc(OC)c2F)c1` (racemic) had an IC50 of more than 10 µg/mL. Further, the fraction unbound in series [2] is less than 0.001.
Compound `COc1nc2ccc(C#N)cc2cc1C(c1cccc(F)c1)C(O)(CCN(C)C)c1cncc(C)c1` (racemic) had an IC50 in series [1] of more than 10 µg/mL. For the same compound, the fraction unbound in series [2] was less than 0.001.
Consider `COc1cccc(C(c2cc3cc(Br)ccc3nc2OC)C(O)(CCN(C)C)c2ccc(C)nc2)c1F` (racemic), for which the IC50 in series [1] is more than 10 µg/mL; in series [4], more than 10 µM. Also, the fraction unbound in series [2] was less than 0.001.
Take `COc1nc2ccc(Br)cc2cc1C(c1cccc(C)c1)C(O)(CCN(C)C)c1cccnc1OC` (racemic): the IC50 in series [1] is more than 10 µg/mL; in series [4], more than 10 µM. Also, the Ratio in series [3] came out at 19.3. Further, the fraction unbound in series [2] was less than 0.001.
On to `COc1cccc(C(c2cc3cc(C#N)ccc3nc2OC)C(O)(CCN(C)C)c2cc(C)nc(C)c2)c1F` (racemic), for which the IC50 in series [1] was more than 10 µg/mL; in series [4] it was more than 10 µM. For the same compound, the fraction unbound in series [2] is less than 0.001.
As to `COc1cc(C(O)(CCN(C)C)C(c2cc3cc(Br)ccc3nc2OC)c2ccnc(OC)c2OC)cnc1OC` (racemic), the IC50 in series [1] was more than 10 µg/mL. The Ratio in series [3] was found to be 71.3. In series [2], the fraction unbound was less than 0.001.
With `CCOc1cc(C(O)(CCN(C)C)C(c2cc(OC)nc(OC)c2)c2cc3cc(Br)ccc3nc2OC)cc(OC(C)C)n1` (racemic), in series [1], the IC50 was more than 10 µg/mL. In addition, the Ratio in series [3] was determined as 1650. In addition, the fraction unbound in series [2] is less than 0.001.
`COc1cccc(C(O)(CCN(C)C)C(c2cc3cc(Br)ccc3nc2OC)c2cccc3c2OCO3)n1` (racemic) displayed an IC50 in series [1] of more than 10 µg/mL. In series [3], the Ratio was 10.4. In series [2], the fraction unbound is less than 0.001.
`COc1cccc(C(c2cc3cc(Br)ccc3nc2OC)C(O)(CCN(C)C)c2cccc(C)n2)c1F` (racemic) came in with an IC50 in series [1] of more than 10 µg/mL. In addition, the fraction unbound in series [2] was less than 0.001.
What is called MIC90 is an inhibitory concentration at the 90% level, which refers to growth in some studies and to a panel of isolates in others. For the compound `COc1cccc(C(c2cc3cc(Br)ccc3nc2OC)C(O)(CCN(C)C)c2cc(C)nc(C)c2)c1OC` (racemic), the MIC90 in series [5] turned out to be 0.04 µg/mL (≈ 0.0673 µM); in series [6], 0.07 µg/mL (≈ 0.118 µM).
Turning to `COc1cc(C(O)(CCN(C)C)C(c2cc3cc(Br)ccc3nc2OC)c2ccnc(OC)c2OC)c(OC)nc1OC` (racemic), the IC50 in series [1] is more than 10 µg/mL. Besides, the fraction unbound in series [2] is less than 0.001.
